Test results as given in ChEMBL document CHEMBL1811767, “Quinoxalin-2(1H)-one derivatives as inhibitors against hepatitis C virus” (J Med Chem, 2011).

Assays:
[1] = Selectivity index, ratio of IC50 for human Huh7ET cells to EC50 for Hepatitis C virus; format: toxicity, cell-based, Huh-7; details: read-out: Ratio IC50/EC50
How it was run: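 SI taken as IC50 (CytoTox-1 viability, Huh 7 ET replicon cells, 72 h) divided by EC50 (replicon luciferase, same cells and exposure); each from four-replicate averages.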

Hepatitis C virus = experiment: Antiviral activity against Hepatitis C virus infected in human Huh7ET cells assessed as inhibition of dicistronic viral RNA replication after 72 hrs by luciferase reporter gene assay; format: functional, organism-based, Hepacivirus hominis; details: Huh-7, 72 h
How it was run: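 HCV replicon Huh 7 ET cells seeded 5000/well in DMEM without G418 overnight; compounds dissolved in DMSO, diluted in DMEM, dose-response. After 72 h, replicon-derived luciferase read by Steady-Glo. Mean of four replicates; EC50 = concentration inhibiting HCV RNA replication by 50%.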

[2] = Cytotoxicity against human Huh7ET cells by CytoTox-one cell proliferation assay; format: cell-based; details: Huh-7
How it was run: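 Parallel plate of replicon Huh 7 ET cells (5000/well, DMEM without G418), compounds from DMSO stocks diluted in DMEM, 72 h. Viability by tetrazolium-based CytoTox-1 proliferation assay. Mean of four replicates; IC50 = concentration decreasing cell viability by 50%.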

Structure (SMILES)	selectivity ratio [1]	EC50 (Hepatitis C virus) [µM]	IC50 [2] [µM]
CN(c1cc2ncc(=O)[nH]c2cc1NC(=S)NC(=O)c1cccc2ccccc12)C1CCCCC1	1.82	5.48	9.98
CN(c1cc2ncc(=O)[nH]c2cc1NC(=N)NCc1ccc(F)cc1)C1CCCCC1	0.8	12.8	10.2
CN(c1cc2ncc(=O)[nH]c2cc1NC(=S)NC(=O)c1ccc(Cl)nc1)C1CCCCC1	2.1	16.4	34.5
CN(c1cc2ncc(=O)[nH]c2cc1NC(=O)Nc1ccccc1)C1CCCCC1	0.5	11.4	5.52
CC(C)c1nc2cc(N(C)C3CCCCC3)c(Nc3nc(-c4ccccc4)cs3)cc2[nH]c1=O	7.8	8.62	67.4
CC(C)Cc1nc2cc(N(C)C3CCCCC3)c(Nc3nc(-c4ccccc4)cs3)cc2[nH]c1=O	7.9	4.19	33.3
CSCCc1nc2cc(N(C)C3CCCCC3)c(Nc3nc(-c4ccccc4)cs3)cc2[nH]c1=O	< 4.3	> 20	86
CN(c1cc2ncc(=O)[nH]c2cc1NC(=N)NCc1ccccn1)C1CCCCC1	< 2.4	> 20	48.6
CN(c1cc2ncc(=O)[nH]c2cc1Nc1nc(-c2ccc(C#N)cc2)cs1)C1CCCCC1	2.98	6.07	18.1
CN(c1cc2ncc(=O)[nH]c2cc1NC(=S)NC(=O)c1ccccc1)C1CCCCC1	4.57	2.42	11.1
COc1ccc(CNC(=N)Nc2cc3[nH]c(=O)cnc3cc2N(C)C2CCCCC2)cc1	< 0.98	> 20	19.5
CN(c1cc2ncc(=O)[nH]c2cc1NC(=N)NCc1ccc(Cl)cc1)C1CCCCC1	1.12	3.94	4.4
CN(C)c1cc2ncc(=O)[nH]c2cc1Nc1nc(-c2ccccc2)cs1	< 2.9	> 20	57.5
CN(c1cc2ncc(=O)[nH]c2cc1NC(=N)NCc1ccc(OC(F)(F)F)cc1)C1CCCCC1	0.9	3.97	3.7
Cc1nc2cc(N(C)C3CCCCC3)c(Nc3nc(-c4ccccc4)cs3)cc2[nH]c1=O	3.15	3.91	12.3
CN(c1cc2ncc(=O)[nH]c2cc1Nc1nc(-c2cccc3ccccc23)cs1)C1CCCCC1	8.4	6.8	57.4
COc1ccc(-c2csc(Nc3cc4[nH]c(=O)cnc4cc3N(C)C3CCCCC3)n2)cc1	< 0.75	> 20	15
CN(c1cc2ncc(=O)[nH]c2cc1Nc1nc2c(s1)Cc1ccccc1-2)C1CCCCC1	2.39	4.57	10.9
CCCN(CCC)c1cc2ncc(=O)[nH]c2cc1Nc1nc(-c2ccccc2)cs1	8.3	3.81	31.6
CN(c1cc2c(cc1Nc1nc(-c3ccccc3)cs1)NC(=O)C1CCCCN21)C1CCCCC1 (stereo unspecified)	9.27	1.19	11
CN(c1ccccc1)c1cc2ncc(=O)[nH]c2cc1Nc1nc(-c2ccccc2)cs1	3.4	4.61	15.9
Cc1ccsc1C(=O)NC(=S)Nc1cc2[nH]c(=O)cnc2cc1N(C)C1CCCCC1	3.84	3.27	12.6
